Results reported in ChEMBL document CHEMBL1157292, “(+)-agelasine D: improved synthesis and evaluation of antibacterial and cytotoxic activities” (J Nat Prod, 2006).
In brackets after ≈: the same amount, converted by molar mass. Activity calls are given as the source filed them. The calls are words filed in the database; no cut-off is given here.

Key:
[1] = Cytotoxicity against human CEM/s cells after 72 hrs by fluorometric microculture cytotoxicity assay; type: functional, cell-based
In short: (§1)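 FMCA method: compounds dissolved in 10% DMSO were tested at 10 concentrations, 0.15625–80 μM, each in triplicate. Plates included solvent, medium, Triton X-100 and PBS controls. Cells were exposed for 72 h, washed with PBS, and incubated with FDA for 40 min. Fluorescence, proportional to living cells, gave a survival index at each concentration. Values are mean ± SEM of triplicates, fitted by nonlinear regression.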

[2] = Cytotoxicity against human RPMI 8226/s cells after 72 hrs by fluorometric microculture cytotoxicity assay; type: functional, cell-based; conditions: RPMI8226/S; in short: as §1
[3] = tested on: Bacteroides thetaiotaomicron; test: Antibacterial activity against Bacteroides thetaiotaomicron DSM 2255 by standard broth microdilution technique; type: functional
In short: (§2)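 Strains kept at -80 °C and grown on blood agar at 35 °C for 24 h before testing. DMSO stocks were serially 2-fold diluted in reduced Wilkins-Chalgren broth to final 0.125–32 μg/mL. Colony suspension was set to 0.5 McFarland and diluted 1:10 (~1.5 × 10⁷ CFU/mL); 10 μL was added per well, in triplicate. Incubated anaerobically at 35 °C for 48 h. MIC was the lowest concentration without visible growth. Tests were repeated at least once.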

ACHN [4] = test: (§3) Cytotoxicity against multidrug-resistant human ACHN cells after 72 hrs by fluorometric microculture cytotoxicity assay; type: functional, cell-based; in short: as §1
U-937/GTB [5] = test: Cytotoxicity against human U937 GTB cells after 72 hrs by fluorometric microculture cytotoxicity assay; type: functional, cell-based; in short: as §1
[6] = tested on: Mycobacterium tuberculosis; test: Antibacterial activity against Mycobacterium tuberculosis by standard broth microdilution technique; type: functional
U-937/GTB [7] = test: Cytotoxicity against human U937 GTB cells at 80 uM after 72 hrs by fluorometric microculture cytotoxicity assay; type: functional, cell-based; in short: as §1
Bacteroides fragilis = test: Antibacterial activity against Bacteroides fragilis DSM 2151 by standard broth microdilution technique; type: functional; in short: as §2
Homo sapiens = organism: Homo sapiens; test: Cytotoxicity against human RPMI 8226/s cells at 80 uM after 72 hrs by fluorometric microculture cytotoxicity assay; type: functional, cell-based; in short: as §1
Escherichia coli = test: Antibacterial activity against Escherichia coli ATCC 25922 by standard broth microdilution technique; type: functional
In short: (§4)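 Exponential-phase cultures were diluted to a final inoculum of 1 × 10⁶ CFU/mL and mixed 1:1 with serial dilutions made in double-distilled water. Medium was 2% bactopeptone water for S. aureus, E. coli and P. aeruginosa, and brain heart infusion broth for E. faecalis and S. pyogenes. Incubated at 37 °C overnight. MIC was the lowest concentration without visible growth. Gentamycin served as internal control.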

Staphylococcus aureus = test: Antibacterial activity against Staphylococcus aureus ATCC 25923 by standard broth microdilution technique; type: functional; in short: as §4
ACHN [8] = test: as §3; type: functional, cell-based; in short: as §1; remark: listed apart in the source
CEM/s = test: Cytotoxicity against human CEM/s cells at 80 uM after 72 hrs by fluorometric microculture cytotoxicity assay; type: functional, cell-based; in short: as §1
Pseudomonas aeruginosa = test: Antibacterial activity against Pseudomonas aeruginosa ATCC 27853 by standard broth microdilution technique; type: functional; in short: as §4
Enterococcus faecalis = test: Antibacterial activity against Enterococcus faecalis by standard broth microdilution technique; type: functional; in short: as §4
Streptococcus pyogenes = test: Antibacterial activity against Streptococcus pyogenes ATCC 19615 by standard broth microdilution technique; type: functional; in short: as §4
L1210 = test: Cytotoxicity against mouse L1210 cells; type: functional, cell-based

**Q.** With `COc1cccc2c1C(=O)c1c(O)c3c(c(O)c1C2=O)C[C@@](O)(C(=O)CO)C[C@@H]3O[C@H]1C[C@H](N)[C@H](O)[C@H](C)O1` [DOXORUBICIN] as the compound, how does the IC50 [1] read?
**A.** 0.18 µM

**Q.** What about the IC50 [2] of the same compound?
**A.** 0.13 µM

**Q.** With `CC(=O)O[C@H]1C(=O)[C@@]2(C)[C@H]([C@H](OC(=O)c3ccccc3)[C@]3(O)C[C@H](OC(=O)[C@H](O)[C@@H](NC(=O)c4ccccc4)c4ccccc4)C(C)=C1C3(C)C)[C@]1(OC(C)=O)CO[C@@H]1C[C@@H]2O` [PACLITAXEL] as the compound, how does the IC50 [1] read?
**A.** 0.007 µM

**Q.** And the IC50 [2]?
**A.** 0.007 µM

**Q.** With `C=C1CC[C@H]2C(C)(C)CCC[C@]2(C)[C@H]1CC/C(C)=C/Cn1c[n+](C)c2nc[n-]/c(=N\OC(C)(C)C)c21` as the compound, how does the MIC [3] read?
**A.** 4 µg/mL (≈ 8.1 µM)

**Q.** And the IC50 [1]?
**A.** > 80 µM

**Q.** And the Activity (ACHN [4])?
**A.** inactive

**Q.** And the IC50 (U-937/GTB [5])?
**A.** > 80 µM

**Q.** And the MIC [6]?
**A.** 3.13 µg/mL (≈ 6.34 µM)

**Q.** What about the Activity (U-937/GTB [7]) of the same compound?
**A.** inactive

**Q.** And the IC50 [2]?
**A.** > 80 µM

**Q.** And the MIC (Bacteroides fragilis)?
**A.** 4 µg/mL (≈ 8.1 µM)

**Q.** What about the Activity (Homo sapiens) of the same compound?
**A.** inactive

**Q.** What about the MIC (Escherichia coli) of the same compound?
**A.** 32 µg/mL (≈ 64.8 µM)

**Q.** What about the MIC (Staphylococcus aureus) of the same compound?
**A.** 6 µg/mL (≈ 12.2 µM)

**Q.** And the IC50 (ACHN [8])?
**A.** > 80 µM

**Q.** And the Activity (CEM/s)?
**A.** inactive

**Q.** Which results are given for `C=C1CC[C@H]2C(C)(C)CCC[C@]2(C)[C@H]1CC/C(C)=C/Cn1c[n+](C)c2nc[n-]/c(=N\OC)c21`?
**A.** MIC [3]: 4 µg/mL (≈ 8.86 µM); IC50 [1]: 2.33 µM; IC50 (U-937/GTB [5]): 1.03 µM; MIC [6]: > 6.25 µg/mL; IC50 [2]: 0.2 µM; MIC (Bacteroides fragilis): 4 µg/mL (≈ 8.86 µM); MIC (Escherichia coli): 8 µg/mL (≈ 17.7 µM); MIC (Staphylococcus aureus): 2 µg/mL (≈ 4.43 µM); IC50 (ACHN [8]): 8.01 µM; MIC (Pseudomonas aeruginosa): 32 µg/mL (≈ 70.8 µM); MIC (Enterococcus faecalis): 8 µg/mL (≈ 17.7 µM); MIC (Streptococcus pyogenes): 2 µg/mL (≈ 4.43 µM)

**Q.** Which MIC [3] does the source give for `Cc1ncc([N+](=O)[O-])n1CCO` [METRONIDAZOLE] here?
**A.** 1 µg/mL (≈ 5.84 µM)

**Q.** What about the MIC (Bacteroides fragilis) of the same compound?
**A.** 0.5 µg/mL (≈ 2.92 µM)

**Q.** Which MIC [6] does the source give for `CO[C@H]1/C=C/O[C@@]2(C)Oc3c(C)c(O)c4c(O)c(c(/C=N/N5CCN(C)CC5)c(O)c4c3C2=O)NC(=O)/C(C)=C\C=C\[C@H](C)[C@H](O)[C@@H](C)[C@@H](O)[C@@H](C)[C@H](OC(C)=O)[C@@H]1C` [RIFAMPIN] here?
**A.** 0.25 µg/mL (≈ 0.304 µM)

**Q.** For `C/C(=C\Cn1c[n+](C)c2ncnc(N)c21)CC[C@@]1(C)[C@H](C)CC[C@@]2(C)C(COC(=O)c3cc(Br)c[nH]3)=CCC[C@@H]12`, which IC50 (L1210) is on record?
**A.** 4.8 µM

**Q.** With `C=C1CC[C@H]2C(C)(C)CCC[C@]2(C)[C@H]1CC/C(C)=C/Cn1c[n+](C)c2ncnc(N)c21.[Cl-]` as the compound, how does the MIC [3] read?
**A.** 8 µg/mL

**Q.** And the IC50 [1]?
**A.** 4.68 µM

**Q.** And the IC50 (U-937/GTB [5])?
**A.** 5.59 µM

**Q.** What about the MIC [6] of the same compound?
**A.** > 6.25 µg/mL

**Q.** What about the IC50 [2] of the same compound?
**A.** 3.7 µM

**Q.** What about the MIC (Bacteroides fragilis) of the same compound?
**A.** 16 µg/mL

**Q.** What about the MIC (Escherichia coli) of the same compound?
**A.** 8 µg/mL

**Q.** And the MIC (Staphylococcus aureus)?
**A.** 1 µg/mL

**Q.** What about the IC50 (ACHN [8]) of the same compound?
**A.** 25 µM

**Q.** What about the MIC (Pseudomonas aeruginosa) of the same compound?
**A.** 16 µg/mL

**Q.** What about the MIC (Enterococcus faecalis) of the same compound?
**A.** 8 µg/mL

**Q.** And the MIC (Streptococcus pyogenes)?
**A.** 2 µg/mL
